From PubChem
V-ATPase pHluor – alters yeast V-ATPase proton transport. S. cerevisiae, pHLuorin cytosolic pH fluorescence. response, % at 10 µM. hit rate 0.37% among 350,000; in the data active = response mostly above about 7.3%, no sharp cut-off; inactive = mostly below about 5.4%; note: actives read high
GAA850 FXN act – frataxin GAA850 promoter activation | HEK293 lucGAA850 FXN promoter luciferase reporter, 24 h; percent of 10 µM SAHA response | activation, % at 6 µM | hit rate 0.56% among 360,000 | AID 540364;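 active = activation above the average of all compounds screened plus 3 SD, cutoff fixed separately per campaign, cut at about 7.5% in these data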;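 note: 0% = DMSO wells and 100% = 10 µM SAHA wells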
NR2E3 ag-1 – NR2E3 (human) agonism | Q9Y5X4 | GST-NR2E3/biotin-RetCOR TR-FRET, 1536-well | inhibition of corepressor binding, % at 4.78 µM | hit rate 0.12% among 320,000;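 active = percent inhibition above the cutoff of mean plus 3 SD of all tested compounds, set per screening campaign, cut at about 20% in these data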;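 note: 0% = DMSO wells and 100% = biotin wells as full block of FRET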
Target sequence (Q9Y5X4 whole entry, looked up): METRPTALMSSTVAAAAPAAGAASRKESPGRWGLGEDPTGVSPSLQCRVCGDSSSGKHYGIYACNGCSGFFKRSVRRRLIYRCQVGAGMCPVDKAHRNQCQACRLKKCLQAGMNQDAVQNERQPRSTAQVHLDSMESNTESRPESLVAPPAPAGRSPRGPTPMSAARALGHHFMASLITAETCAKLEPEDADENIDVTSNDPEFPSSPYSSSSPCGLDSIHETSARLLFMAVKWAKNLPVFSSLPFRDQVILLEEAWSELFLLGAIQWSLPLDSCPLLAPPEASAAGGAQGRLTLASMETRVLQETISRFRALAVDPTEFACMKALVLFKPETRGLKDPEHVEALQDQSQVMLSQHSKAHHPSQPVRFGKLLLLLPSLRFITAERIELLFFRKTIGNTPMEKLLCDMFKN
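Material: NR2E3–RetCOR corepressor complex / Incubation: Compound–protein incubation for 5 h at 4 °C / Dosing: compound at 4.8 µM, single dose / Detection: time-resolved FRET / Benchmarks: high control biotin, low control 0.6% DMSO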
HIV Env fusion – inhibitors of HIV Env-mediated cell fusion; inhibition, % at 12.3 µM; HeLa-JRFL Env/CEM21 cell fusion, luciferase; AID 651610; hit rate 1.1% among 360,000;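 active = mean replicate inhibition score of at least 50 and every replicate individually at or above 50; inconclusive = only one of the two criteria met; inactive = mean below 50 and not all replicates reaching 50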;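 note: 0% = plate neutral controls and 100% = maraviroc near 300 nM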
GalR3 antagonist – antagonists of human GalR3 | hit rate 0.44% among 360,000 | inhibition, % at 3 µM | HEK293 GalR3-CNG cAMP membrane potential fluorescence; galR3 body fused to GalR1 C-terminus | O60755 | AID 651719;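 active = inhibition above the screen-wide average plus 3 SD, cut at about 13% in these data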;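 note: forskolin and galanin both at EC90 stimulate the cells; cAMP rise reported by CNG channel membrane potential dye signal; 0% = forskolin plus galanin with DMSO and 100% = forskolin alone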
Target sequence (O60755 1-299 limits assumed): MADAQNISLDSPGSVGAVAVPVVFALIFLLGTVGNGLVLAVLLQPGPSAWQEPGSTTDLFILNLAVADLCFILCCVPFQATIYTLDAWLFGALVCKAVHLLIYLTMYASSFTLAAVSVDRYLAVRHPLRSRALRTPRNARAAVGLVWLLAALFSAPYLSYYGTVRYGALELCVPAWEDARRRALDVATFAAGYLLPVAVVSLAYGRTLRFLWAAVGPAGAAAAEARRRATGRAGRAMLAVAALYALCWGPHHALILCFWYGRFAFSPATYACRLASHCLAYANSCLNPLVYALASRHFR
NR2E3 ag-2 – human photoreceptor-specific nuclear receptor agonism | Q9Y5X4 | CHO-S Gal4-NCOR/VP16-NR2E3 two-hybrid, luciferase | inhibition of corepressor binding, % at 3.98 µM | hit rate 0.35% among 360,000 | AID 602229;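 active = inhibition above the mean of all tested compounds plus 3 SD, cut at about 70% in these data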;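 note: 0% = DMSO with NR2E3 transfected cells and 100% = cells lacking NR2E3 construct; higher means lower luciferase signal from less NR2E3 corepressor binding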
NR2E3 ag conf – NR2E3 agonism confirmed in two-hybrid assay; shares compounds with NR2E3 ag-2; CHO-S mammalian two-hybrid NR2E3-NCOR, luciferase luminescence; inhibition, % at 3.98 µM; hit rate 51% among 2,300; AID 624378;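 active = average inhibition above a cutoff equal to the mean inhibition of all tested compounds plus one SD, cut at about 70% in these data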;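 note: 0% = DMSO in NR2E3 cells and 100% = DMSO in cells lacking NR2E3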
GAL4-VP16 luc – reduces GAL4-VP16 reporter signal in NR2E3 counterscreen. shares compounds with NR2E3 ag-2. CHO-S GAL4-VP16 luciferase reporter, luminescence. inhibition, % at 3.98 µM. hit rate 29% among 2,300. AID 624379;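 active = mean inhibition above a cutoff equal to the average over all tested compounds plus one standard deviation, cut at about 70% in these data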;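 note: luciferase from a UAS reporter driven by GAL4-VP16 transactivation; 0% = DMSO with VP16-transfected cells and 100% = DMSO with cells lacking VP16; higher means less reporter light so more repression of VP16 activity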
GalR3 conf – confirmation of human galanin receptor 3 antagonists | hit rate 59% among 1,600 | shares compounds with GalR3 antagonist | inhibition, % at 3 µM | HEK293 GalR3 CNG cAMP biosensor, membrane potential fluorescence; galR3 fused to GalR1 carboxy tail; challenged with forskolin and galanin at EC90 | AID 652245;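 active = inhibition above the primary screen's cutoff, the mean inhibition of all screened compounds plus 3 SD, cut at about 13% in these data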;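 note: 0% = forskolin plus galanin and 100% = forskolin alone with DMSO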
HEK-CNG parental – counter-screen for GalR3 antagonists: nonspecific agonists in parental HEK-CNG cells; shares compounds with GalR3 antagonist; HEK293-CNG parental cells, cAMP membrane potential fluorescence; normalised: DMSO wells 0%, forskolin wells 100%; activation, % at 3 µM; hit rate 10% among 1,600; AID 652268; in the data active = activation above about 1.3%
Active calls of the source: *; ? = inconclusive; nt = no result given; [ ] = remark or other dose. The list is not random: actives were taken first. Their share in the collection is about 2.2%.

SMILES | V-ATPase pHluor | GAA850 FXN act | NR2E3 ag-1 | HIV Env fusion | GalR3 antagonist | NR2E3 ag-2 | NR2E3 ag conf | GAL4-VP16 luc | GalR3 conf | HEK-CNG parental
COc1cccc(CNC(=O)C2CCN(c3ncnc4c3nc3n4CCCCC3)CC2)c1 | 2 | 2 | -1 | 0 | -9 | 14 | nt | nt | nt | nt
COc1cccc(OCCn2cc(C(C)=O)c3ccccc32)c1 | -1 | 0 | 5 | 8 | 27* | 65 | 80* | 64 | 21* | 0
Cc1ccc(C2(c3ccc(C)cc3)CC2C(=O)Nc2ccc([N+](=O)[O-])cc2O)cc1 (stereo not given) | 0 | -12 | 0 | nt | 61* | 100* | 99* | 90* | 22* | -2
CC(C)Cn1c(N)c(C(=O)COC(=O)/C=C/c2ccccc2)c(=O)n(C)c1=O | -9 | -2 | 7 | nt | 16* | 74* | 26 | 56 | 86* | 0
COc1cccc(N2CCN(c3ncnc4c3[nH]c3ccc(F)cc34)CC2C)c1 (stereo not given) | nt | -17 | 1 | nt | 37* | 109* | 101* | 100* | 79* | 1
CCCCC[C@@H]1C=C(C(=O)O)[C@H](c2ccc(CC)cc2)N1S(=O)(=O)c1ccc(C)cc1 | 4 | -1 | nt | 16 | -6 | 52 | -1 | 11 | nt | nt
CC(Nc1ncnc2ccccc12)c1ccccc1 (stereo not given) | 1 | -3 | 6 | 6 | 96* | 75* | 96* | 91* | 106* | 0
N#C/C(=N\Nc1ccc(Cl)cc1)C(N)=S | 1 | -2 | 1 | -8 | -7 | 67 | -14 | 5 | nt | nt
CCN1/C(=C/c2ccc3cc(C)ccc3[n+]2CC)Sc2cc(C)c(C)cc21 | 4 | -9 | nt | 29 | 51* | 90* | 99* | 87* | 58* | 9.7*
Cc1ccccc1S(=O)(=O)N(C)C[C@@H]1OCc2cn(nn2)CCCC(=O)N([C@H](C)CO)C[C@@H]1C | nt | nt | nt | 13[16.7 µM] | nt | nt | nt | nt | nt | nt
O=c1[nH][nH]c(-c2ccccc2)c1C=Nc1ccc(C(F)(F)F)cc1 | 2 | 3 | 1 | 7 | 8 | 9 | nt | nt | nt | nt
CNC(=O)C[C@H]1CC[C@@H]2[C@H](COc3ccc(NC(=O)c4cscn4)cc3C(=O)N2C)O1 | nt | nt | nt | -8[16.7 µM] | nt | nt | nt | nt | nt | nt
C[C@H]1CN([C@@H](C)CO)C(=O)Cc2cc(NS(=O)(=O)c3ccc(F)cc3)ccc2O[C@@H]1CN(C)Cc1ccc(Oc2ccccc2)cc1 | nt | nt | nt | -12[16.7 µM] | nt | nt | nt | nt | nt | nt
O=C(OCCN1C(=O)c2cccc3c(N4CCOCC4)ccc(c23)C1=O)c1ccccc1Cl | 7 | -3 | 4 | 20 | 15* | 52 | 93* | 92* | 74* | 2.9*
O=C(Cc1ccccn1)N[C@@H]1CC[C@H](CCNC(=O)c2cc(Cl)cc(Cl)c2)O[C@@H]1CO | nt | nt | nt | 3[16.7 µM] | nt | nt | nt | nt | nt | nt
Cc1ccc(S(=O)(=O)NCc2ccncc2)cc1 | nt | -4 | -1 | nt | 22* | 74* | 72* | 68 | 74* | 0
Cc1cc(/C=C2/SC(=S)N(c3cccc(Cl)c3)C2=O)c(C)n1-c1cccnc1 | 2 | -2 | 1 | 53 | 90* | 63 | 53 | 66 | 15* | 0
C[C@H]1CCCCO[C@@H](CN(C)C(=O)Nc2ccccc2)[C@@H](C)CN([C@@H](C)CO)C(=O)c2cc(N(C)C)ccc2O1 | nt | nt | nt | -13[16.7 µM] | nt | nt | nt | nt | nt | nt
Cc1cc(C(=O)NC2CCCc3c2cnn3-c2ccc(C)c(C)c2)n(C)n1 (stereo not given) | 1 | -9 | 0 | nt | 99* | 111* | 98* | 88* | 105* | 0
CC1CN(C(=O)CN2C(=O)NC3(CCCCCCC3)C2=O)CC(C)O1 (stereo not given) | -2 | 5 | -1 | 18 | -4 | 6 | nt | nt | nt | nt
CC1(C)CC(=O)C2=C(C1)N(c1ccc(F)cc1)C(=O)CC2c1cccnc1 (stereo not given) | 2 | 0 | 2 | 3 | 5 | 11 | nt | nt | nt | nt
O=C(Nc1ccc(Oc2ccccc2)cc1)c1csc([C@H]2C[C@H](O)[C@@H](CO)O2)n1 | nt | -8 | nt | 68* | 84* | 48 | 78* | 61 | 109* | -1
COc1ccc(S(=O)(=O)N/N=C\c2ccc3c(c2)OCO3)c(OC)c1 | 7 | -2 | nt | 43 | 100* | 55 | 15 | 52 | 73* | 0
O=C(C[C@@H]1C=C[C@@H](NC(=O)Nc2ccc3c(c2)OCO3)[C@@H](CO)O1)NCc1ccc2c(c1)OCO2 | nt | nt | nt | -4[16.7 µM] | nt | nt | nt | nt | nt | nt
COC(=O)CCCCC1SCC2NC(=O)NC21 (stereo not given) | 2 | 2 | 7 | 1 | -4 | 21 | nt | nt | nt | nt
SMILES | V-ATPase pHluor | GAA850 FXN act | NR2E3 ag-1 | HIV Env fusion | GalR3 antagonist | NR2E3 ag-2 | NR2E3 ag conf | GAL4-VP16 luc | GalR3 conf | HEK-CNG parental
Cc1ccc(NC(=O)C2CCN(S(=O)(=O)c3ccc4c(c3)NC(=O)C(C)S4)CC2)cc1Cl (stereo not given) | -4 | -6 | -1 | 2 | -11 | 105* | 98* | 85* | nt | nt
COc1ccccc1NC(=S)NN=C(C)c1ccccn1 | -3 | 2 | nt | 36 | -8 | 78* | -26 | -1 | nt | nt
COc1cccc(OCc2nc3c4cnn(-c5ccccc5)c4ncn3n2)c1 | -2 | 0 | 2 | nt | -6 | -17 | nt | nt | nt | nt
O=C(Nc1nc(-c2ccccc2)cs1)c1ccccc1NS(=O)(=O)c1ccc(F)cc1 | -1 | -8 | 4 | 64* | 17* | 95* | 99* | 85* | 77* | -1
Cc1cccc(-n2ncc3c2CCCC3NC(=O)C2(C(N)=O)CC2)c1C (stereo not given) | 2 | -5 | 0 | 2 | 114* | 78* | 77* | 67 | 106* | -1
O=C1c2cccc3cccc(c23)C(=O)N1CC1CCN(CC(O)COc2ccc3ccccc3c2)CC1 (stereo not given) | -4 | -4 | -8 | -5 | -3 | 51 | 17 | 18 | nt | nt
CCN1/C(=C/c2ccc3cc(C)ccc3[n+]2CC)Sc2ccccc21 | 4 | -9 | -25 | -29 | 38* | 91* | 99* | 89* | 45* | 12*
COc1ccc(-[n+]2c(C)cc(/C=C3\Sc4ccccc4N3C)cc2C)cc1 | 8 | -11 | -8 | 34 | 82* | 93* | 99* | 92* | 103* | -1
